Experimental data published in ChEMBL document CHEMBL4513216, “Probing the Open Global Health Chemical Diversity Library for Multistage-Active Starting Points for Next-Generation Antimalarials” (ACS Infect Dis, 2020).

Test: Toxicity liver stage against HepG2, at 10uM
Format: cell-based
Set-up: test concentration 10 uM, cell line HepG2-A16-CD81EGFP
Settings: human, HepG2-A16-CD81EGFP cells; read-out: INHIBITION
How it was run: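 Uninfected HepG2-A16-CD81EGFP cells, 3 × 10^3 per well, 1536-well, plated on prespotted compound at 10 μM final, parasite-free screening media added to match infected plates; puromycin 10 μM positive, DMSO 0.5% negative; run in parallel with 48 h PbLuc assay at 37 °C, 5% CO2; viability by CellTiter-Glo luminescence, normalized to controls.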

SMILES	cytotoxicity at 10 µM
Cc1nc(Nc2nccs2)cc(C2CN(C(C)C)C2)n1	-5.42%
COc1cc(F)ccc1-c1cc(N)ccn1	-9.5%
CN(c1ccc(C#N)cn1)C1CCCN(Cc2noc(C3CC3)n2)C1 (stereo not drawn)	-17.2%
Cc1ccn2ncc(C(=O)N3CCCC(n4nc(C)nc4C)C3)c2n1 (stereo not drawn)	-13.6%
CCS(=O)(=O)N1CCC2(CCCN(Cc3cc(OC)ccc3F)C2)C1 (stereo not drawn)	14.4%
CC(NC(=O)CNc1cc2c(cc1Cl)OCCO2)c1ccco1 (stereo not drawn)	-1.31%
Cc1cnccc1N1CCN(C(=O)C2CC3(CCNCC3)CN2)CC1 (stereo not drawn)	-13.7%
O=C(c1ccco1)N1CCC2(CCC(=O)N2Cc2cccc(F)c2)CC1	2.84%
COc1ccc2c(C)c(C(=O)NC3CCCOC3)oc2c1 (stereo not drawn)	-7.28%
Cc1nc(C(C)C)sc1C(=O)NCC(C)(C)N1CCOCC1	-6.47%
CN1CCc2c(CNc3ncccn3)n[nH]c2C1	-3.21%
O[C@@H]1CC(CNCC2CCCC2)(COc2cccnc2)C[C@@H]1O (stereo partly drawn)	-6.53%
CC(C)[C@H](NC(=O)N1CCN(c2ccc(Cl)cc2)CC1)C(=O)NC1CC1	-7.39%
N#Cc1ccc(Cl)cc1N1CCC(OC2CCOCC2)CC1	3.99%
Cc1cccc(NC2CCN(C(=O)Nc3ccc(F)cc3C)CC2)n1	-11.7%
c1cc(-c2cscn2)cc(N2CCC(NCCc3cccs3)CC2)c1	8.65%
COc1ccc(-c2csc3c2c(N)nc(=O)n3CCN(C)C)cc1	-49.9%
O=C(c1cc(COc2ccc3c(c2)OCO3)[nH]n1)N1CCSCC1	-7.05%
CC1CCN(CCNC(=O)c2ccn(-c3ccccc3)n2)CC1	-5.99%
CCOc1ccc(S(=O)(=O)C(C)C(=O)Nc2cc(C)no2)cc1 (stereo not drawn)	5.07%
CCCc1nc(N2Cc3cnn(Cc4ccc(F)cc4)c3C2)no1	17.3%

SMILES	cytotoxicity at 10 µM
CN1CCCN(C(=O)NCCNc2ncccc2C#N)CC1	6.75%
CC(C)Cc1cc(C(=O)NCC2CCCN(Cc3ccco3)C2)on1 (stereo not drawn)	-5.12%
CC(C)c1nn(C)c(Cl)c1CNCC(=O)N1CCN(C)CC1	2.2%
CN(C)c1nc(N2CCCC2)nc2c1CCN(C(=O)c1ccoc1)CC2	14.9%
CC1(C(=O)NC2CCCC2)CCCN(c2cnccn2)C1 (stereo not drawn)	-5.81%
Cc1cc2n(n1)CC(CNCc1ccc(-n3cccn3)nc1)CN2 (stereo not drawn)	-10.5%
CC(C)(C)OC(=O)N1CCN(S(C)(=O)=O)C2(CCCCC2)C1	10.3%
Cc1nccn1CCCN1CCCC(c2nccn2CC2CCC2)C1 (stereo not drawn)	-13.7%
COc1cc(C(=O)N2CCC(c3n[nH]c(C4CC4)n3)CC2)ccc1C	3.37%
CC(=O)NC1CCN(c2cc(C3CCNCC3)nc(C)n2)C1 (stereo not drawn)	-1.92%
O=C(CCNc1ncccn1)N1CCCC(n2cccn2)C1 (stereo not drawn)	0.2%
N#CCSCCCN1CCC(C(=O)N2CCCCCC2)CC1	5.37%
Cc1cc(C(=O)N2CCCC2)ccc1NCC(=O)N1CCCCC1C (stereo not drawn)	5.12%
c1cnc(Nc2cncc(C3CCCN3)n2)cn1 (stereo not drawn)	-8.69%
Cc1oc(-c2ccsc2)nc1CN1CC[C@@H]2CCCC[C@H]2C1	7.16%
CC1CCN(C(=O)c2ccc(N(C)Cc3cnn(C)c3)nc2)CC1	-13.8%
C=C(C)COCCNC(=O)C1CCCN1C(C)=O (stereo not drawn)	-10.7%
Cc1nnsc1C(=O)N1CCC(c2nc3ccccc3[nH]2)CC1	2.5%
CC(=O)Nc1cc2c(cc1C)OCO2	10.5%
CC(C)CNC(=O)CSC1CCc2ccccc2NC1=O (stereo not drawn)	-2.38%
CC(C)c1nccn1-c1cncc(C2CCCN2Cc2cccnc2)n1 (stereo not drawn)	-6.27%

SMILES	cytotoxicity at 10 µM
O=C(O)CCc1cc2n(n1)CCCN(C(=O)c1ccc(F)cc1F)C2	-0.168%
CN1CC2(CCN(C(=O)c3ccc4nccnc4c3)CC2)CC1=O	-1.7%
COc1cccc(-n2nnc(C(=O)N3CCN(C)CC3C)c2C)c1 (stereo not drawn)	-4.05%
CCCN1CCN(Cc2nccn2CC)C(C)C1 (stereo not drawn)	8.14%
c1cc(CCN2CCCC2CN2CCCCC2)ccn1 (stereo not drawn)	0.295%
CCN(Cc1ccc2c(c1)OCO2)Cc1nc2c(cnn2C)c(=O)[nH]1	-21%
CCNC(=O)[C@@H]1C[C@@H](N)CN1Cc1ccc2cccc(Cl)c2n1	12.9%
O=C(Nc1cc(-n2cccc2)ccc1F)N1CCCC1	-4.22%
CS(=O)(=O)NCCCN1CCCC1c1ccsc1 (stereo not drawn)	2.85%
N#Cc1cccnc1NC1CCN(c2ccccc2OC(F)F)C1=O (stereo not drawn)	6.37%
Cc1noc(CN(Cc2ccc3c(c2)OCO3)C2CCCC2)n1	-5.28%
COCC(=O)NCC[C@H]1CC(C)(C)Oc2ccc(OC)cc21	-5.36%
Cc1cccc(NC(=O)c2sc(C)nc2C)n1	5.52%
CCCN(CCn1c(=O)oc2ccccc21)CC1CC1	1.78%
CC(=O)c1cccc(S(=O)(=O)N2CCC(c3n[nH]c(C)n3)CC2)c1	-5.83%
Cc1cnn(CC2CCCN2Cc2nnc(C(C)C)o2)c1 (stereo not drawn)	-20.3%
CCC(CNC(=O)c1ccccc1Br)N1CCc2ccccc2C1 (stereo not drawn)	16.6%
COc1ccc(NC(=O)N2CCC3(CC2)NC(=O)CC3C(=O)O)cc1Cl (stereo not drawn)	-3.06%
CNC(=O)C1(CCCc2ccccn2)CN(Cc2scnc2C)C1	18%
CN(C)C(=O)CN1CCC2(CCCN(Cc3cccnc3)C2)C1=O (stereo not drawn)	-103%
CCS(=O)(=O)N1CC[C@H]2O[C@H](c3nnc(C)o3)CC[C@H]21	-75.6%

SMILES	cytotoxicity at 10 µM
CN(CCCO)C(=O)c1ccc2c(c1)nc(N1CC[C@H](O)C1)n2C	-1.46%
CC(C)c1nc(C2CCCN(C(=O)c3ccc4[nH]nnc4c3)C2)no1 (stereo not drawn)	7.34%
Cc1ccc2cc(C(=O)NCCn3nc4ccccn4c3=O)[nH]c2c1	2.95%
Cc1noc(CN(C)c2nc(-c3ccco3)nc3c2CCN(C)CC3)n1	-0.0198%
CCCNc1ncc(CN2CCN(C)C(=O)C2C)cn1 (stereo not drawn)	12.9%
CCN1CCC(CNC(=O)C2(c3cccc(C)c3)CCCCC2)CC1	-11.8%
O=C1CCSCC(C(=O)N2CCCC2)N1 (stereo not drawn)	-9.83%
Cc1cc(C)cc(NCCC(=O)NC2CCN(C(=O)C3CC3)CC2)c1	2.4%
CC(=O)N1C[C@H]2CCCN(c3ncc(C)cn3)[C@H]2C1	9.52%
O=C(NCCC1=CCCCC1)c1ccc(-n2cccc2)nc1	-1.46%
CC(=O)N(Cc1ncc(C(C)C)o1)C1CCN(Cc2ncc[nH]2)C1 (stereo not drawn)	-6.02%
CN(C)CC1CN(C(=O)CCc2ccccc2)Cc2nccn2C1 (stereo not drawn)	-121%
O=C(c1ccn(-c2ccc(F)cc2)n1)N1CCCC(n2ccnc2)C1 (stereo not drawn)	-16.3%
Fc1ccc(CN2CCCn3cnc(COCC4CC4)c3C2)cc1	7.43%
CN1CC(=O)N(c2cccc(F)c2)CC12CCN(CCO)C2 (stereo not drawn)	-82.1%
CCCN1CC2(CCN(C)CC2)CC1C(=O)NCCn1nc(C)nc1C (stereo not drawn)	2.7%
O=C(C1CCOC1)N1CCN(Cc2ccncc2)c2ncccc2C1 (stereo not drawn)	0.617%
O=C(NCCc1ccsc1)Nc1cccnc1N1CCCC1	-6.78%
Cc1c(C(=O)NCc2ccnc(OCC(F)(F)F)c2)cnn1C	-5.78%
CCSc1ncc(CN(Cc2cnn(C)c2)CC(C)C)cn1	-7.53%
